According to ChEMBL document CHEMBL1208708, “Piperidinyl-nicotinamides as potent and selective somatostatin receptor subtype 5 antagonists” (Bioorg Med Chem Lett, 2010):
Values after ≈ are worked out from the molar mass of the structure shown. Active and inactive are the calls of the source. The calls are words filed in the database; no cut-off is given here.

Tests used:
[1] = biological target: T1, Somatostatin receptor type 5 (Homo sapiens, UniProt P35346); test: Displacement of radio labeled 11 Tyr SST14 from human SST5 receptor expressed in CHO cells; type: cell-based
T1 sequence (P35346 whole entry): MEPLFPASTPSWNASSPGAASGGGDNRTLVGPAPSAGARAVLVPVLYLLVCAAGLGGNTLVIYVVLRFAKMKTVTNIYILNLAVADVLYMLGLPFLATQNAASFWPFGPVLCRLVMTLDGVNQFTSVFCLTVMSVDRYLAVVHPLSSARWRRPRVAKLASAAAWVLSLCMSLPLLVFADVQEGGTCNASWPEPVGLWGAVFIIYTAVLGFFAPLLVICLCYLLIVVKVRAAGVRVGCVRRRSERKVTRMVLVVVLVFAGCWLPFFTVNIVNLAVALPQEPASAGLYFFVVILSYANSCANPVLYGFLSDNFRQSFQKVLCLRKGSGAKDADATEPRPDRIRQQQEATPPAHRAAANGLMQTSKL
Procedure, shortened: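 Membranes from SST5-expressing cells, made by sonication, incubated with radiolabeled 11Tyr SST-14 and varying test compound; non-specific binding defined with unlabeled SST-14. Incubation stopped by glass-fiber filtration, bound radioactivity counted; IC50 and Ki derived.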

Homo sapiens = species: Homo sapiens; test: Selectivity ratio of human SST1 receptor to human SST5 receptor
[2] = biological target: Histamine H1 receptor (Homo sapiens) (UniProt P35367); test: Inhibition of human histamine H1 receptor ar 3 uM
Sequence of Histamine H1 receptor (Homo sapiens) (P35367 whole entry): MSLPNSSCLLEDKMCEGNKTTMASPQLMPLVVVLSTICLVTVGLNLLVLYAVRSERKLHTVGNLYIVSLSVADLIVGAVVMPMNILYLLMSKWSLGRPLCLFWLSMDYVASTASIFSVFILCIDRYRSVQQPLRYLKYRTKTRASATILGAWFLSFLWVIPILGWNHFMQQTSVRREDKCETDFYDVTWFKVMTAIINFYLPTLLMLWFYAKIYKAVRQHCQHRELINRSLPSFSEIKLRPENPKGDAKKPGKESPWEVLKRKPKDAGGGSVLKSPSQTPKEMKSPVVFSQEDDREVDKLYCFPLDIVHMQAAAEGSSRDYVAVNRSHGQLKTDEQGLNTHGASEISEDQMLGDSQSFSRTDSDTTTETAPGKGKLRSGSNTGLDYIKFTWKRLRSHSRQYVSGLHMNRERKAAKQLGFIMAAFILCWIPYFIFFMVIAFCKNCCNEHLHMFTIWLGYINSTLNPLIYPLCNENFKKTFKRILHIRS

[3] = Solubility of the compound in 50 mM phosphate buffer at pH 6.5 by lyophilisation solubility assay; type: physicochemical
Procedure, shortened: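 Compound taken from DMSO stock solution, lyophilized, then dissolved in 50 mM phosphate buffer at pH 6.5; dissolved amount read spectrophotometrically.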

[4] = Octanol-TAPSO distribution coefficient, log D of the compound at pH 7.4 by spectrophotometric analysis; type: physicochemical; details: octanol/TAPSO buffer
Procedure, shortened: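 Octanol/50 mM TAPSO buffer at pH 7.4 containing 5% (v/v) DMSO; partitioning read spectrophotometrically.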

[5] = Dissociation constant, pKa of the compound by spectrophotometric analysis; type: physicochemical
Procedure, shortened: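 Measured spectrophotometrically in SGA buffer with 10% (v/v) methanol, ionic strength 150 mM; value refers to the piperidine nitrogen.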

[6] = biological target: T1, Somatostatin receptor type 5; test: Antagonist activity at human SST5 receptor expressed in CHO cells assessed as inhibition of forskolin-induced cAMP accumulation by FRET assay; type: functional, cell-based
[7] = Membrane permeability of the compound by PAMPA; type: ADME; details: read-out: permeability
[8] = biological target: Somatostatin receptor type 2 (Homo sapiens) (UniProt P30874); test: Antagonist activity at human SST2 receptor expressed in CHO cells assessed as inhibition of forskolin-induced cAMP accumulation by FRET assay; type: functional, cell-based
Sequence of Somatostatin receptor type 2 (Homo sapiens) (P30874 whole entry): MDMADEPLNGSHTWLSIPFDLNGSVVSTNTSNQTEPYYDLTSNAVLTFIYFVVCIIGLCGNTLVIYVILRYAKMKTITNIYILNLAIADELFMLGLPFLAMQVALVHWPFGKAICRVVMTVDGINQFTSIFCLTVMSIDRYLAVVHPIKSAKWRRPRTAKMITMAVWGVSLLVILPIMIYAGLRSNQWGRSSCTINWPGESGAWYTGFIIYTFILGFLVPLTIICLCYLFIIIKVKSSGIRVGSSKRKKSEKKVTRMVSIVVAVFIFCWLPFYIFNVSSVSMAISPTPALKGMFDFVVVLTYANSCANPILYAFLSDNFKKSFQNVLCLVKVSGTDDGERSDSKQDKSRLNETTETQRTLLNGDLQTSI

[9] = biological target: Somatostatin receptor type 3 (Homo sapiens) (UniProt P32745); test: Antagonist activity at human SST3 receptor expressed in CHO cells assessed as inhibition of forskolin-induced cAMP accumulation by FRET assay; type: functional, cell-based
Sequence of Somatostatin receptor type 3 (Homo sapiens) (P32745 whole entry): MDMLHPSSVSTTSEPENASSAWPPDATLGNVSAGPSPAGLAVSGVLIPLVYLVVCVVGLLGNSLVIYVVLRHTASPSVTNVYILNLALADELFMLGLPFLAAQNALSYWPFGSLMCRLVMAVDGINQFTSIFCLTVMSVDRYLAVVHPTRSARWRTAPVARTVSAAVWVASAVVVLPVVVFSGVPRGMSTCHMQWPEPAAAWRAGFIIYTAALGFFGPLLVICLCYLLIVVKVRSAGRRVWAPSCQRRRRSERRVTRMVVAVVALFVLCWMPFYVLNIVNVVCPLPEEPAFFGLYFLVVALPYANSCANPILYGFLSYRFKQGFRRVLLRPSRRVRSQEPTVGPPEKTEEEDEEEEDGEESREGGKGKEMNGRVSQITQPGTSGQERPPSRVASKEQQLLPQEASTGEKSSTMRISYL

[10] = biological target: Somatostatin receptor type 4 (Homo sapiens) (UniProt P31391); test: Antagonist activity at human SST4 receptor expressed in CHO cells assessed as inhibition of forskolin-induced cAMP accumulation by FRET assay; type: functional, cell-based
Sequence of Somatostatin receptor type 4 (Homo sapiens) (P31391 whole entry): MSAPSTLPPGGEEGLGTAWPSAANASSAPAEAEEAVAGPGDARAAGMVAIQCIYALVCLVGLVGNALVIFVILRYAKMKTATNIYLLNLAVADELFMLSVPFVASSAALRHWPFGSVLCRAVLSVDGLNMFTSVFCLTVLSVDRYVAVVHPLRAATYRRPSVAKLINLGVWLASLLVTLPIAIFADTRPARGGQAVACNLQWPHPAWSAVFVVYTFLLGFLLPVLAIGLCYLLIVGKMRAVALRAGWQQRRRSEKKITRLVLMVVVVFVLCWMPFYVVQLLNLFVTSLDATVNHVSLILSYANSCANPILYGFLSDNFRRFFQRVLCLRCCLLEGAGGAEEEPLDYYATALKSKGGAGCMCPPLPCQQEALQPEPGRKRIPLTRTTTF

SMILES	Ki [1]	Selectivity ratio (Homo sapiens)	inhibition [2]	solubility [3]	logD [4]	pKa [5]	EC50 [6]	Papp [7]	Activity [8]	Activity [9]	Activity [10]
CCOc1cc(CN2CCC(NC(=O)c3ccc(Cl)nc3)CC2)cc(OCC)c1-c1ccc(F)cc1	7.9 nM	54	7.1%	76 µg/mL (≈ 148 µM)	3.55	7.8	> 1000 nM	–	–	–	–
CCOc1cc(CN2CCC[C@@H](NC(=O)c3cncc(C)c3)CC2)ccc1C	22 nM	256	97%	–	–	–	–	–	–	–	–
CCOc1cc(CN2CCC[C@@H](NC(=O)c3cncc(C)c3)CC2)cc(OCC)c1F	22 nM	253	58%	–	–	–	–	–	–	–	–
CCOc1cc(CN2CCC(NC(=O)c3ccc(N)nc3)CC2)cc(OCC)c1-c1ccc(F)cc1	7.1 nM	407	4.7%	123 µg/mL (≈ 250 µM)	3.15	7.86	> 1000 nM	1.39 ×10⁻⁶ cm/s	–	–	–
CCOc1cc(CN2CCC(NC(=O)c3cncc(C)c3)CC2)ccc1C	21 nM	> 500	81%	> 433 µg/mL	3.03	8.08	–	2.94 ×10⁻⁶ cm/s	–	–	–
CCOc1cc(CN2CCC[C@@H](NC(=O)c3cncc(C)c3)CC2)ccc1Cl	18 nM	175	98%	–	–	–	–	–	–	–	–
CCOc1cc(CN2CCC(NC(=O)c3cncc(C)c3)CC2)ccc1Cl	15 nM	335	–	172 µg/mL (≈ 443 µM)	3.05	7.63	–	1.93 ×10⁻⁶ cm/s	–	–	–
CCOc1cc(CN2CCC(NC(=O)c3cncc(C)c3)CC2)ccc1-c1ccc(C(F)(F)F)cc1	11 nM	89	48%	< 1 µg/mL	> 4	7.96	–	0.03 ×10⁻⁶ cm/s	–	–	–
CCOc1cc(CN2CCCC(NC(=O)c3cncc(C)c3)CC2)cc(OCC)c1-c1ccc(F)cc1 (racemic)	9.3 nM	86	54%	81 µg/mL (≈ 160 µM)	3.31	8.34	> 1000 nM	1.56 ×10⁻⁶ cm/s	–	–	–
CCOc1cc(CN2CCC(NC(=O)c3ccc(NC)nc3)CC2)cc(OCC)c1F	18 nM	> 500	55%	330 µg/mL (≈ 767 µM)	2.66	7.83	> 1000 nM	2.98 ×10⁻⁶ cm/s	–	–	–
CCOc1cc(CN2CCC(NC(=O)c3cncc(C)c3)CC2)cc(OCC)c1F	25 nM	180	25%	443 µg/mL (≈ 1070 µM)	2.9	7.7	> 1000 nM	3.48 ×10⁻⁶ cm/s	–	–	–
CCOc1cc(CN2CC(NC(=O)c3cncc(C)c3)C2)cc(OCC)c1F	> 1000 nM	–	–	> 499 µg/mL	2.44	7.19	–	1.93 ×10⁻⁶ cm/s	–	–	–
CCOc1cc(CN2CCCC(NC(=O)c3ccc(N)nc3)CC2)cc(F)c1F (racemic)	436 nM	–	–	–	–	–	> 1000 nM	–	inactive	inactive	inactive
CCOc1cc(CN2CCC[C@H](NC(=O)c3cncc(C)c3)CC2)ccc1Cl	637 nM	–	–	–	–	–	–	–	–	–	–
CCOc1cc(CN2CCC(NC(=O)c3cncc(C)c3)CC2)cc(OCC)c1-n1ccnc1	11 nM	213	33%	473 µg/mL (≈ 1020 µM)	2.61	7.34	> 1000 nM	3.17 ×10⁻⁶ cm/s	–	–	–
CCOc1cc(CN2CCC(NC(=O)c3ccc(N)nc3)CC2)ccc1C	19 nM	> 500	85%	375 µg/mL (≈ 1020 µM)	2.24	8.27	> 1000 nM	2.4 ×10⁻⁶ cm/s	–	–	–

Now from value to compound:

Ki [1]	Selectivity ratio (Homo sapiens)	inhibition [2]	solubility [3]	logD [4]	pKa [5]	EC50 [6]	Papp [7]	Activity [8]	Activity [9]	Activity [10]	SMILES
4 nM	–	–	106 µg/mL (≈ 258 µM)	3.61	7.92	–	2.36 ×10⁻⁶ cm/s	–	–	–	CCOc1cc(CN2CCC(NC(=O)c3cncc(C)c3)CC2)cc(OCC)c1C
4.4 nM	–	–	216 µg/mL (≈ 500 µM)	3.43	7.46	> 1000 nM	3.82 ×10⁻⁶ cm/s	–	–	–	CCOc1cc(CN2CCC(NC(=O)c3cncc(C)c3)CC2)cc(OCC)c1Cl
6.3 nM	141	35%	> 520 µg/mL	3.39	7.84	> 1000 nM	2.41 ×10⁻⁶ cm/s	–	–	–	CCOc1cc(CN2CCC(NC(=O)c3ccc(NC(C)C)nc3)CC2)cc(OCC)c1F
5.4 nM	224	-1.2%	152 µg/mL (≈ 321 µM)	3.73	7.74	> 1000 nM	0.64 ×10⁻⁶ cm/s	–	–	–	CCOc1cc(CN2CCC(NC(=O)c3cncc(C)c3)CC2)cc(OCC)c1-c1ccccc1
2.5 nM	211	11%	153 µg/mL (≈ 302 µM)	3.83	7.86	> 1000 nM	1.23 ×10⁻⁶ cm/s	–	–	–	CCOc1cc(CN2CCC(NC(=O)c3ccc(NC)nc3)CC2)cc(OCC)c1-c1ccc(F)cc1
2.4 nM	743	12%	< 1 µg/mL	> 4	–	> 1000 nM	–	–	–	–	CCOc1cc(CN2CCC(NC(=O)c3cncc(C)c3)CC2)cc(OCC)c1-c1ccc(OC(F)(F)F)cc1
4.9 nM	84	89%	101 µg/mL (≈ 226 µM)	4.1	7.87	> 1000 nM	1.32 ×10⁻⁶ cm/s	–	–	–	CCOc1cc(CN2CCC(NC(=O)c3cncc(C)c3)CC2)ccc1-c1ccc(F)cc1
6.7 nM	660	-1.2%	5 µg/mL (≈ 9.01 µM)	3.94	7.66	> 1000 nM	0.14 ×10⁻⁶ cm/s	inactive	inactive	inactive	CCOc1cc(CN2CCC(NC(=O)c3ccc(N)nc3)CC2)cc(OCc2ccccc2)c1-c1ccc(F)cc1
6.9 nM	439	13%	155 µg/mL (≈ 317 µM)	3.13	7.9	> 1000 nM	2.07 ×10⁻⁶ cm/s	–	–	–	CCOc1cc(CN2CCC(NC(=O)c3ccc(NC)nc3)CC2)cc(OCC)c1-c1ccccc1
4.4 nM	59	5.9%	94 µg/mL (≈ 191 µM)	4.01	7.69	> 1000 nM	0.46 ×10⁻⁶ cm/s	–	–	–	CCOc1cc(CN2CCC(NC(=O)c3cncc(C)c3)CC2)cc(OCC)c1-c1ccc(F)cc1
